Test results from ChEMBL document CHEMBL1765015, “Discovery of a potent and efficacious peptide derivative for δ/μ opioid agonist/neurokinin 1 antagonist activity with a 2',6'-dimethyl-L-tyrosine: in vitro, in vivo, and NMR-based structural studies” (J Med Chem, 2011).

Key:
[1] = biological target: T1, Delta-type opioid receptor (Homo sapiens, UniProt P41143); test: Agonist activity at human opioid delta receptor expressed in mouse HN9.10 cells assessed as [35S]GTPgammaS binding; type: functional, cell-based
How it was run: (§1)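 [35S]GTPγS binding on membranes of HN9.10 cells stably expressing human DOR or rat MOR, about 1 pmol receptor/mg membrane protein. logEC50 from non-linear regression of at least two independent experiments in duplicate; EC50 is the antilog. Emax given as percent stimulation.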

[2] = biological target: T1, Delta-type opioid receptor; test: Displacement of [3H]DPDPE from human delta opioid receptor expressed in mouse HN9.10 cells; type: cell-based
[3] = biological target: Substance-P receptor (Cavia porcellus) (UniProt P30547); test: Antagonist activity at NK1 receptor in guinea pig ileum assessed as inhibition of substance P-induced muscle contraction; type: functional, tissue-based
Substance-P receptor [4] = biological target: Substance-P receptor (Homo sapiens, UniProt P25103); test: Displacement of [3H]substance P from human NK1 receptor expressed in CHO cells; type: cell-based
Rattus norvegicus = test: Antinociceptive activity in Sprague-Dawley rat assessed as time required to maximum activity on reduction in infrared heat-induced paw withdrawal latency at 10 ug administered intrathecally; type: functional
How it was run: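 Male Sprague-Dawley rats (200-225 g) fitted with a lumbar intrathecal catheter under ketamine/xylazine and given 5-7 days recovery. Dose of 10 μg in 5 μL i.t., followed by air bubble and saline flush. Radiant heat applied to left hind paw after 20 min acclimation, with 33.0 s cutoff. Baseline taken 30 min before dosing; […], mean ± SEM.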

Substance-P receptor [5] = biological target: Substance-P receptor (Rattus norvegicus, UniProt P14600); test: Displacement of [3H]substance P from rat NK1 receptor expressed in CHO cells; type: cell-based
Mu-type opioid receptor [6] = biological target: T2, Mu-type opioid receptor (Rattus norvegicus, UniProt P33535); test: Displacement of [3H]DAMGO from rat mu opioid receptor expressed in mouse HN9.10 cells; type: cell-based
Plasma = test: Metabolic stability in rat plasma after up to 6 hrs; type: ADME, cell-free
How it was run: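 DMSO stock diluted 1000-fold into rat plasma, giving 50 μg/mL final, and incubated at 37 °C. Aliquots taken at 1, 2, 4 and 6 h, proteins precipitated with acetonitrile, and remaining parent measured by HPLC. Three independent experiments, mean ± SD; half-life calculated.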

[7] = biological target: Mu-type opioid receptor (Rattus norvegicus) (UniProt P33535); test: Agonist activity at rat mu opioid receptor expressed in mouse HN9.10 cells assessed as [35S]GTPgammaS binding relative to control; type: functional, cell-based; how it was run: as §1
[8] = biological target: T1, Delta-type opioid receptor; test: Agonist activity at human opioid delta receptor expressed in mouse HN9.10 cells assessed as [35S]GTPgammaS binding relative to control; type: functional, cell-based; how it was run: as §1
Mu-type opioid receptor [9] = biological target: Mu-type opioid receptor (Cavia porcellus, UniProt P97266); test: Agonist activity at mu opioid receptor in guinea pig ileum assessed as inhibition of electrically-stimulated muscle contraction; type: functional, tissue-based
[10] = biological target: Delta-type opioid receptor (Mus musculus, UniProt P32300); test: Agonist activity at delta opioid receptor in mouse vas deferens assessed as inhibition of electrically-stimulated muscle contraction; type: functional, tissue-based
Mu-type opioid receptor [11] = biological target: T2, Mu-type opioid receptor; test: Agonist activity at rat mu opioid receptor expressed in mouse HN9.10 cells assessed as [35S]GTPgammaS binding; type: functional, cell-based

T2 sequence (P33535 whole entry): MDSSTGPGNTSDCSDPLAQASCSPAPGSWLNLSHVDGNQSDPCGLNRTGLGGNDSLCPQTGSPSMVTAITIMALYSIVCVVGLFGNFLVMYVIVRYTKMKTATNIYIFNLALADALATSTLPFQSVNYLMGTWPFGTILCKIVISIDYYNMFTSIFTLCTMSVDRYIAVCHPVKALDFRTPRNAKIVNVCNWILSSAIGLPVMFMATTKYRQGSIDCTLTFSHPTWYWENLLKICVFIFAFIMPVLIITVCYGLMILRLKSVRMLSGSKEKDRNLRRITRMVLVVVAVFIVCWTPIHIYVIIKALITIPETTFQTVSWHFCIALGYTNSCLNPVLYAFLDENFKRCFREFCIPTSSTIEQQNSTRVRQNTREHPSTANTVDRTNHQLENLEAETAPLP
Delta-type opioid receptor (Mus musculus, UniProt P32300), sequence (P32300 whole entry): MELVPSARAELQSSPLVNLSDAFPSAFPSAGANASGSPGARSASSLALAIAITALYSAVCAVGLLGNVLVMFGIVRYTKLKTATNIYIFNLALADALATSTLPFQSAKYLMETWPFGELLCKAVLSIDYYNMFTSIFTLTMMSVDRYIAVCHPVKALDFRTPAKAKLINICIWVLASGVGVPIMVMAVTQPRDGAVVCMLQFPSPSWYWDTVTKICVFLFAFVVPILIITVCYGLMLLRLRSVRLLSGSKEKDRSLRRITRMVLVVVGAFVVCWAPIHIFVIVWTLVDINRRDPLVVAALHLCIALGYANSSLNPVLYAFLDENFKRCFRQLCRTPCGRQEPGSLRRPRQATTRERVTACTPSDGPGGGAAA
Substance-P receptor (Cavia porcellus), sequence (P30547 whole entry): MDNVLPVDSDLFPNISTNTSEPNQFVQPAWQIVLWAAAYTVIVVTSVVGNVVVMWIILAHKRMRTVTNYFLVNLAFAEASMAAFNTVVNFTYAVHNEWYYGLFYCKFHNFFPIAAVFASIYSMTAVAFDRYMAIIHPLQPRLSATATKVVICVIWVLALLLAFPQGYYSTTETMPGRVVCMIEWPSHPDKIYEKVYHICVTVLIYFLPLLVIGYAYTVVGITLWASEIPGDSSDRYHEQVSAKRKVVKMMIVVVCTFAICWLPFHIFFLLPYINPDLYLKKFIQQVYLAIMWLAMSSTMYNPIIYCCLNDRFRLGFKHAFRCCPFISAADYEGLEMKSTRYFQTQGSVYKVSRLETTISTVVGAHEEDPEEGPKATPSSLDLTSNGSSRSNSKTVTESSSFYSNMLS
Substance-P receptor (Rattus norvegicus, UniProt P14600), sequence (P14600 whole entry): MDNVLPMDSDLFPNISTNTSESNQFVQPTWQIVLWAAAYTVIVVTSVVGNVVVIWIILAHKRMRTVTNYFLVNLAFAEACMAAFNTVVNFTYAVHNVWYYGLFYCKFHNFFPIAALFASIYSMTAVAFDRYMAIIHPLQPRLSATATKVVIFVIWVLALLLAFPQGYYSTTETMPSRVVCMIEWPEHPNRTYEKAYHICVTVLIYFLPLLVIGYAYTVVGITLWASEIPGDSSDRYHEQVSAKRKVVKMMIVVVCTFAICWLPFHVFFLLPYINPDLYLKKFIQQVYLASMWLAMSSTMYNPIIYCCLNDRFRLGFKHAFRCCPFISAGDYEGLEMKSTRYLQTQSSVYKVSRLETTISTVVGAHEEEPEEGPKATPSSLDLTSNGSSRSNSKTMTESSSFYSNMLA
Mu-type opioid receptor (Cavia porcellus, UniProt P97266), sequence (P97266 whole entry): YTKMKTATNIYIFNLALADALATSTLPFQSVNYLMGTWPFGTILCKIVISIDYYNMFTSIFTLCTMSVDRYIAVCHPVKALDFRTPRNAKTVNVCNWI
T1 sequence (P41143 whole entry): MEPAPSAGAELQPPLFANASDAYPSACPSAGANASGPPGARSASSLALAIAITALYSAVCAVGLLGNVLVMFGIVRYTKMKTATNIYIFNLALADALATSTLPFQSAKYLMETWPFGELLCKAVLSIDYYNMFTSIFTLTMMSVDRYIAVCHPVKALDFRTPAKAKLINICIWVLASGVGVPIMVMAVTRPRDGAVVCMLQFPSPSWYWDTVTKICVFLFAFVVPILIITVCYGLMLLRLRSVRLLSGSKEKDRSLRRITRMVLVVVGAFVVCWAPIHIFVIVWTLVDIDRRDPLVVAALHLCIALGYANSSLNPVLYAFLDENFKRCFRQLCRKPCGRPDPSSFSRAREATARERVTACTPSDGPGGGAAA
Substance-P receptor (Homo sapiens, UniProt P25103), sequence (P25103 whole entry): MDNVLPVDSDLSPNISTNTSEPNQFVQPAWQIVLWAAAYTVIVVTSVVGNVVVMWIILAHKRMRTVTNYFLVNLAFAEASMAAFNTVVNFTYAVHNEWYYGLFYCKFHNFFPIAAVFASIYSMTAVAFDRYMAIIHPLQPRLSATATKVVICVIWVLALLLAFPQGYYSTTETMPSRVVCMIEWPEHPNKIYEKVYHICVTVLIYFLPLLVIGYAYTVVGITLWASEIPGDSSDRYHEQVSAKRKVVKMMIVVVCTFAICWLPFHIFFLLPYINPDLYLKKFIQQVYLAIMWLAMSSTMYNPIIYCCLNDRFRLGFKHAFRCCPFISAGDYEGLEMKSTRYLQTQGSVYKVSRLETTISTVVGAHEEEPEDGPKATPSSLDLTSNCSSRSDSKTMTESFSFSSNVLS
Mu-type opioid receptor (Rattus norvegicus), sequence (P33535 whole entry): as the sequence (P33535 whole entry) above

Structure (SMILES)	EC50 ([1]; read-out: pEC50 (converted))	IC50 [2]	Ke [3]	IC50 (Substance-P receptor [4])	Time (Rattus norvegicus)	IC50 (Substance-P receptor [5])	IC50 (Mu-type opioid receptor [6])	Stability (Plasma)	Ki (Substance-P receptor [5])	EC50 ([1]; read-out: EC50)	Emax [7]	Emax [8]	IC50 (Mu-type opioid receptor [9])	IC50 [10]	Ki (Substance-P receptor [4])	EC50 (Mu-type opioid receptor [11]; read-out: EC50)	Ki [2]	EC50 (Mu-type opioid receptor [11]; read-out: pEC50 (converted))
CCCC[C@H](NC(=O)[C@H](Cc1ccccc1)NC(=O)CNC(=O)[C@@H](C)NC(=O)[C@@H](N)Cc1c(C)cc(O)cc1C)C(=O)N1CCC[C@H]1C(=O)N[C@@H](CC(C)C)C(=O)N[C@@H](Cc1c[nH]c2ccccc12)C(=O)NCc1cc(C(F)(F)F)cc(C(F)(F)F)c1	0.126 nM	24 nM	13 nM	0.166 nM	–	–	–	–	–	–	–	–	–	–	–	–	–	–
CSCC[C@H](NC(=O)[C@H](Cc1ccccc1)NC(=O)CNC(=O)[C@@H](C)NC(=O)[C@@H](N)Cc1ccc(O)cc1)C(=O)N1CCC[C@H]1C(=O)N[C@@H](CC(C)C)C(=O)N[C@@H](Cc1c[nH]c2ccccc12)C(=O)NCc1cc(C(F)(F)F)cc(C(F)(F)F)c1	–	–	–	–	15 min	–	–	–	–	–	–	–	–	–	–	–	–	–
CSCC[C@H](NC(=O)[C@H](Cc1ccccc1)NC(=O)CNC(=O)[C@@H](C)NC(=O)[C@@H](N)Cc1c(C)cc(O)cc1C)C(=O)N1CCC[C@H]1C(=O)N[C@@H](CC(C)C)C(=O)N[C@@H](Cc1c[nH]c2ccccc12)C(=O)NCc1cc(C(F)(F)F)cc(C(F)(F)F)c1	–	0.38 nM	7.5 nM	0.0182 nM	–	5.13 nM	4.27 nM	Stable	–	–	–	–	–	–	–	–	–	–
CCCC[C@H](NC(=O)[C@H](Cc1ccccc1)NC(=O)CNC(=O)[C@@H](C)NC(=O)[C@@H](N)Cc1c(C)cc(O)cc1C)C(=O)N1CCC[C@H]1C(=O)N[C@@H](CC(C)C)C(=O)N[C@@H](Cc1c[nH]c2ccccc12)C(=O)NCc1cccc(C(F)(F)F)c1	0.437 nM	8.51 nM	14 nM	2.19 nM	–	389 nM	–	–	140 nM	0.2 nM	17%	50%	22 nM	8.7 nM	1 nM	–	–	–
CCCC[C@H](NC(=O)[C@H](Cc1ccccc1)NC(=O)CNC(=O)[C@@H](C)NC(=O)[C@@H](N)Cc1c(C)cc(O)cc1C)C(=O)N1CCC[C@H]1C(=O)N[C@@H](CC(C)C)C(=O)N[C@@H](Cc1c[nH]c2ccccc12)C(=O)N(C)Cc1cc(C(F)(F)F)cc(C(F)(F)F)c1	7.08 nM	0.977 nM	6.1 nM	0.468 nM	–	30.9 nM	3.31 nM	–	–	2.3 nM	–	49%	110 nM	14 nM	–	8 nM	–	–
CN1CC[C@]23c4c5ccc(O)c4O[C@H]2[C@@H](O)C=C[C@H]3[C@H]1C5 [MORPHINE]	–	–	–	–	20 min	–	–	–	–	–	–	–	–	–	–	–	–	–
CCCC[C@H](NC(=O)[C@H](Cc1ccccc1)NC(=O)CNC(=O)[C@@H](C)NC(=O)[C@@H](N)Cc1c(C)cc(O)cc1C)C(=O)N1CCC[C@H]1C(=O)N[C@@H](CC(C)C)C(=O)N[C@@H](Cc1c[nH]c2ccccc12)C(=O)NCc1ccc(OC)c(OC)c1	–	0.316 nM	24 nM	2 nM	–	891 nM	0.631 nM	–	320 nM	0.6 nM	48%	42%	23 nM	8.8 nM	0.95 nM	0.72 nM	0.15 nM	0.955 nM
